Test: Cytotoxicity against human LTEDaro cells after 72 hrs by MTT assay
Type: functional, cell-based
Method in brief: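 LTEDaro cells (long-term estrogen-deprived MCF-7aro) seeded in custom medium for 24 h, then exposed to a range of concentrations in DMSO (final ≤0.1%) for 72 h, with vehicle-matched DMSO controls. Medium then replaced with 0.5 mg/ml MTT for 2 h at 37°C in CO2 incubator; formazan dissolved in DMSO and read at 570 nm; triplicates.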

In the case of `Cc1ccccc1COc1cc(NC(=O)c2ccccc2)ccc1N(C)S(C)(=O)=O`, the IC50 is reported as 176 µM.
`Cc1cc(C)c(COc2cc(NC(=O)Cc3ccccn3)ccc2N(C)S(C)(=O)=O)c(C)c1` gave an IC50 of 51.3 µM.
Work on `CN(c1ccc(NC(=O)C2CCCCC2)cc1OCc1cc(Cl)ccc1Cl)S(C)(=O)=O` yielded an IC50 of 1 µM.
Compound `CC(C)c1ccc(COc2cc(NC(=O)Cc3ccncc3)ccc2N(C)S(C)(=O)=O)cc1` has an IC50 of 11.5 µM.
`CN(c1ccc(NC(=O)c2ccccc2)cc1OCc1cc(Cl)ccc1Cl)S(C)(=O)=O` showed an IC50 of 2.15 µM.
For `Cc1ccccc1COc1cc(NC(=O)Cc2ccncc2)ccc1N(C)S(C)(=O)=O`, the IC50 was 11.8 µM.
`Cc1ccccc1COc1cc(NC(=O)Cc2cccnc2)ccc1N(C)S(C)(=O)=O` showed an IC50 of 71.5 µM.
With `Cc1cc(C)c(COc2cc(NC(=O)c3ccccc3)ccc2N(C)S(C)(=O)=O)c(C)c1` the IC50 was 10.3 µM.
`Cc1cccc(C)c1COc1cc(NC(=O)C2CCCCC2)ccc1N(C)S(C)(=O)=O` gave an IC50 of 39.4 µM.
Compound `Cc1cccc(C)c1COc1cc(NC(=O)c2ccccc2)ccc1N(C)S(C)(=O)=O` has an IC50 of 16.2 µM.
In the case of `Cc1ccc(C)c(COc2cc(NC(=O)Cc3ccncc3)ccc2N(C)S(C)(=O)=O)c1`, the IC50 is reported as 2.37 µM.
Compound `Cc1ccc(C)c(COc2cc(NC(=O)Cc3cccnc3)ccc2N(C)S(C)(=O)=O)c1` has an IC50 of 1.69 µM.
`Cc1ccc(C)c(COc2cc(NC(=O)Cc3ccccn3)ccc2N(C)S(C)(=O)=O)c1` gave an IC50 of 174 µM.
In the case of `CC(C)c1ccc(COc2cc(NC(=O)Cc3ccccn3)ccc2N(C)S(C)(=O)=O)cc1`, the IC50 is reported as 11.4 µM.
With `Cc1cccc(COc2cc(NC(=O)Cc3ccncc3)ccc2N(C)S(C)(=O)=O)c1` the IC50 was 16.1 µM.
`CC(C)c1ccc(COc2cc(NC(=O)Cc3cccnc3)ccc2N(C)S(C)(=O)=O)cc1` gave an IC50 of 8.26 µM.
For `CN(c1ccc(NC(=O)Cc2cccnc2)cc1OCc1cc(Cl)ccc1Cl)S(C)(=O)=O`, the IC50 was 14.1 µM.
In the case of `CN(c1ccc(NC(=O)Cc2ccccn2)cc1OCc1cc(Cl)ccc1Cl)S(C)(=O)=O`, the IC50 is reported as 23.6 µM.
For `CCCCCCOc1cc(NC(=O)C2CCCCC2)ccc1N(C)S(C)(=O)=O`, the IC50 was 6.98 µM.
`Cc1cccc(COc2cc(NC(=O)c3ccccc3)ccc2N(C)S(C)(=O)=O)c1` gave an IC50 of 16.1 µM.
`Cc1ccc(C)c(COc2cc(NC(=O)c3ccccc3)ccc2N(C)S(C)(=O)=O)c1` showed an IC50 of 4.68 µM.
With `Cc1cccc(C)c1COc1cc(NC(=O)Cc2ccncc2)ccc1N(C)S(C)(=O)=O` the IC50 was 19.9 µM.
In the case of `Cc1cccc(C)c1COc1cc(NC(=O)Cc2cccnc2)ccc1N(C)S(C)(=O)=O`, the IC50 is reported as 22.5 µM.
With `CCCCCCOc1cc(NC(=O)c2ccccc2)ccc1N(C)S(C)(=O)=O` the IC50 was 12 µM.
For `CCCCCCOc1cc(NC(=O)Cc2ccccn2)ccc1N(C)S(C)(=O)=O`, the IC50 was 7.68 µM.
`Cc1cccc(COc2cc(NC(=O)Cc3cccnc3)ccc2N(C)S(C)(=O)=O)c1` gave an IC50 of 93.6 µM.
`CCCCCCOc1cc(NC(=O)Cc2cccnc2)ccc1N(C)S(C)(=O)=O` showed an IC50 of 12.1 µM.
For `Cc1ccccc1COc1cc(NC(=O)Cc2ccccn2)ccc1N(C)S(C)(=O)=O`, the IC50 was 93.9 µM.
With `Cc1cccc(COc2cc(NC(=O)C3CCCCC3)ccc2N(C)S(C)(=O)=O)c1` the IC50 was 44.2 µM.
Work on `Cc1cc(C)c(COc2cc(NC(=O)Cc3ccncc3)ccc2N(C)S(C)(=O)=O)c(C)c1` yielded an IC50 of 13.2 µM.
Compound `CC(C)c1ccc(COc2cc(NC(=O)C3CCCCC3)ccc2N(C)S(C)(=O)=O)cc1` has an IC50 of 16.1 µM.
In the case of `CN(c1ccc(NC(=O)Cc2ccncc2)cc1OCc1cc(Cl)ccc1Cl)S(C)(=O)=O`, the IC50 is reported as 7.64 µM.
Compound `CCCCCCOc1cc(NC(=O)Cc2ccncc2)ccc1N(C)S(C)(=O)=O` has an IC50 of 9.56 µM.
Work on `CC(C)c1ccc(COc2cc(NC(=O)c3ccccc3)ccc2N(C)S(C)(=O)=O)cc1` yielded an IC50 of 7.93 µM.
With `Cc1cc(C)c(COc2cc(NC(=O)C3CCCCC3)ccc2N(C)S(C)(=O)=O)c(C)c1` the IC50 was 18.5 µM.
Compound `Cc1cc(C)c(COc2cc(NC(=O)Cc3cccnc3)ccc2N(C)S(C)(=O)=O)c(C)c1` has an IC50 of 10.4 µM.
Compound `Cc1ccccc1COc1cc(NC(=O)C2CCCCC2)ccc1N(C)S(C)(=O)=O` has an IC50 of 28.5 µM.
`Cc1cccc(COc2cc(NC(=O)Cc3ccccn3)ccc2N(C)S(C)(=O)=O)c1` gave an IC50 of 14.9 µM.
Compound `Cc1cccc(C)c1COc1cc(NC(=O)Cc2ccccn2)ccc1N(C)S(C)(=O)=O` has an IC50 of 41.4 µM.
Compound `CS(=O)(=O)Nc1ccc([N+](=O)[O-])cc1Oc1ccccc1` [NIMESULIDE] has an IC50 of 173 µM.
